In ChEMBL document CHEMBL3351278, “Pyridine-3-carboxamide-6-yl-ureas as novel inhibitors of bacterial DNA gyrase: structure based design, synthesis, SAR and antimicrobial activity” (Eur J Med Chem, 2014):
In brackets after ≈: the same amount, converted by molar mass.

What was measured:
Staphylococcus aureus [1] = test: Antibacterial activity against Staphylococcus aureus ATCC 29213 incubated for 24 hrs in presence of 50% horse serum by broth microdilution method; format: functional; conditions: ATCC 29213, 24 h
Haemophilus influenzae = test: Antibacterial activity against Haemophilus influenzae ATCC 49247 incubated for 24 hrs by broth microdilution method; format: functional; conditions: ATCC 49247, 24 h
Enterococcus faecalis = test: Antibacterial activity against Enterococcus faecalis ATCC 29212 incubated for 24 hrs by broth microdilution method; format: functional; conditions: ATCC 29212, 24 h
Staphylococcus aureus [2] = test: Antibacterial activity against Staphylococcus aureus ATCC 29213 incubated for 24 hrs by broth microdilution method; format: functional; conditions: ATCC 29213, 24 h
DNA gyrase = DNA gyrase (Escherichia coli, UniProt P0AES4+P0AES6); test: Inhibition of Escherichia coli GyrB A2B2 subunits assessed reduction in DNA supercoiling activity by malachite green dye based by spectrophotometry; format: protein-complex assay
Procedure, shortened: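 Inhibition was measured as loss of ATPase activity of the E. coli GyrB enzyme and reported as IC50.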

[3] = Retention time of the compound by HPLC method; format: physicochemical
Staphylococcus aureus [4] = test: Potency shift, ratio of MIC against Staphylococcus aureus ATCC 29213 in presence of 50% horse serum to MIC against taphylococcus aureus ATCC 29213 in absence of 50% horse serum; format: functional
Streptococcus pyogenes [5] = test: Antibacterial activity against Streptococcus pyogenes ATCC 51339 incubated for 24 hrs by broth microdilution method; format: functional; conditions: ATCC 51339, 24 h
Escherichia coli [6] = test: Antibacterial activity against Escherichia coli ATCC 25922 incubated for 24 hrs by broth microdilution method; format: functional; conditions: ATCC 25922, 24 h
Staphylococcus aureus [7] = test: Antibacterial activity against Staphylococcus aureus ATCC 29213 expressing GyrB T173N and ParE T167N mutant incubated for 24 hrs by broth microdilution method; format: functional; conditions: ATCC 29213, 24 h
Streptococcus pneumoniae = test: Antibacterial activity against Streptococcus pneumoniae ATCC 49616 incubated for 24 hrs by broth microdilution method; format: functional; conditions: ATCC 49616, 24 h
Staphylococcus aureus [8] = test: Antibacterial activity against Staphylococcus aureus ATCC 29213 expressing GyrB T173N mutant incubated for 24 hrs by broth microdilution method; format: functional; conditions: ATCC 29213, 24 h
Escherichia coli [9] = test: Antibacterial activity against Escherichia coli N43 expressing efflux pump mutant incubated for 24 hrs by broth microdilution method; format: functional; conditions: N43, 24 h
Streptococcus pyogenes [10] = test: Antibacterial activity against Streptococcus pyogenes ATCC 51339 expressing ParE A53S mutant incubated for 24 hrs by broth microdilution method; format: functional; conditions: ATCC 51339, 24 h
[11] = test system: Staphylococcus epidermidis; test: Antibacterial activity against Staphylococcus epidermidis ATCC 12228 incubated for 24 hrs by broth microdilution method; format: functional; conditions: ATCC 12228, 24 h
[12] = target: DNA topoisomerase 4 subunit B (Escherichia coli K-12, UniProt P20083); test: Inhibition of Escherichia coli ParE
[13] = target: DNA topoisomerase 4 subunit B (Staphylococcus aureus, UniProt P0C1S7); test: Inhibition of Staphylococcus aureus ParE
DNA gyrase subunit B = DNA gyrase subunit B (Staphylococcus aureus, UniProt P0A0K8); test: Inhibition of Staphylococcus aureus GyrB assessed reduction in DNA supercoiling activity by malachite green dye based by spectrophotometry

| Compound | MIC (Staphylococcus aureus [1]) [µg/mL] | MIC (Haemophilus influenzae) [µg/mL] | MIC (Enterococcus faecalis) [µg/mL] | MIC (Staphylococcus aureus [2]) [µg/mL] | IC50 (DNA gyrase) [nM] | Retention_time [3] [min] | Ratio (Staphylococcus aureus [4]) | MIC (Streptococcus pyogenes [5]) [µg/mL] | MIC (Escherichia coli [6]) [µg/mL] | MIC (Staphylococcus aureus [7]) [µg/mL] | MIC (Streptococcus pneumoniae) [µg/mL] | MIC (Staphylococcus aureus [8]) [µg/mL] | MIC (Escherichia coli [9]) [µg/mL] | MIC (Streptococcus pyogenes [10]) [µg/mL] | MIC [11] [µg/mL] | IC50 [12] [nM] | IC50 [13] [nM] | IC50 (DNA gyrase subunit B) [nM] |
| --- | --- | --- | --- | --- | --- | --- | --- | --- | --- | --- | --- | --- | --- | --- | --- | --- | --- | --- |
| CCNC(=O)Nc1cc(Nc2cccnc2)c(C(=O)Nc2ccccc2)cn1 | 2 | > 64 | 0.25 (≈ 0.664 µM) | 1 (≈ 2.66 µM) | 430 | 1.46 | 2 | 1 (≈ 2.66 µM) | – | – | – | – | – | – | – | – | – | – |
| CCNC(=O)Nc1cc(-n2cccn2)c(C(=O)Nc2cccc(Cl)c2)cn1 | – | > 64 | 1 (≈ 2.6 µM) | 8 (≈ 20.8 µM) | 2960 | 1.83 | – | 4 (≈ 10.4 µM) | > 64 | > 64 | 1 (≈ 2.6 µM) | 32 (≈ 83.2 µM) | 32 (≈ 83.2 µM) | 16 (≈ 41.6 µM) | 2 (≈ 5.2 µM) | – | – | – |
| CCNC(=O)Nc1cc(Nc2ccccc2)c(C(=O)Nc2ccccc2)cn1 | – | > 64 | 0.25 (≈ 0.666 µM) | 1 (≈ 2.66 µM) | 40 | 1.58 | – | 2 (≈ 5.33 µM) | > 64 | > 64 | 1 (≈ 2.66 µM) | 2 (≈ 5.33 µM) | 8 (≈ 21.3 µM) | 16 (≈ 42.6 µM) | 0.25 (≈ 0.666 µM) | – | – | – |
| CCNC(=O)Nc1cc(Nc2ccccc2)c(C(=O)Nc2cccc(C)c2)cn1 | – | > 64 | 0.125 (≈ 0.321 µM) | 1 (≈ 2.57 µM) | 140 | 1.68 | – | 2 (≈ 5.14 µM) | > 64 | > 64 | 0.5 (≈ 1.28 µM) | > 64 | > 64 | > 64 | 0.5 (≈ 1.28 µM) | – | – | – |
| CCNC(=O)Nc1cc(Nc2ccccc2)c(C(=O)Nc2cccnc2)cn1 | 4 | > 64 | 0.125 (≈ 0.332 µM) | 1 (≈ 2.66 µM) | 170 | 1.36 | 4 | 1 (≈ 2.66 µM) | > 64 | > 64 | 0.25 (≈ 0.664 µM) | 4 (≈ 10.6 µM) | 8 (≈ 21.3 µM) | 2 (≈ 5.31 µM) | 0.25 (≈ 0.664 µM) | – | – | – |
| CCNC(=O)Nc1cc(Nc2ccccc2)c(C(=O)Nc2ccc(N3CCOCC3)nc2)cn1 | 16 | > 64 | 0.25 (≈ 0.542 µM) | 2 (≈ 4.33 µM) | 110 | 1.47 | 8 | 1 (≈ 2.17 µM) | > 64 | > 64 | 0.5 (≈ 1.08 µM) | > 64 | > 64 | 4 (≈ 8.67 µM) | 1 (≈ 2.17 µM) | – | – | – |
| CCNC(=O)Nc1cc(Nc2ccccc2)c(C(=O)Nc2ccc(NC(C)=O)nc2)cn1 | 8 | > 64 | 0.125 (≈ 0.288 µM) | 2 (≈ 4.61 µM) | 39 | 1.45 | 4 | 0.5 (≈ 1.15 µM) | > 64 | > 64 | 0.125 (≈ 0.288 µM) | > 64 | > 64 | 2 (≈ 4.61 µM) | 0.25 (≈ 0.577 µM) | – | – | – |
| CCNC(=O)Nc1cc(Nc2ccc(O)cc2)c(C(=O)Nc2cccnc2)cn1 | – | – | – | 8 (≈ 20.4 µM) | 28 | – | – | – | > 64 | – | – | – | – | – | – | 940 | 86 | 24 |
| CCNC(=O)Nc1cc(Nc2cccc(O)c2)c(C(=O)Nc2cccnc2)cn1 | – | – | – | – | 36 | – | – | – | > 64 | – | – | – | – | – | – | 780 | – | – |
| CCNC(=O)Nc1cc(Nc2ccc(OC)cc2OC)c(C(=O)Nc2cccnc2)cn1 | – | – | – | 1 (≈ 2.29 µM) | 46 | – | – | – | > 64 | – | – | – | – | – | – | 42000 | 800 | 41 |
